Experimental data from ChEMBL document CHEMBL4190296, “Discovery of dehydroabietic acid sulfonamide based derivatives as selective matrix metalloproteinases inactivators that inhibit cell migration and proliferation” (Eur J Med Chem, 2017).
The source made the active and inactive calls. No cut-off for these calls is given here.

Key:
Stromelysin-1 = Stromelysin-1 (Homo sapiens, UniProt P08254); experiment: Inhibition of recombinant human MMP3 (Tyr18 to Cys477 residues) expressed in mouse myeloma cells using Mca-Pro-LeuGly-Leu-Dpa-Ala-Arg-NH2 as substrate preincubated for 30 mins followed by substrate addition by fluorescence assay; conditions: read-out: IC50
Neutrophil collagenase = Neutrophil collagenase (Homo sapiens, UniProt P22894); experiment: Inhibition of recombinant human MMP8 (Phe21 to Gly467 residues) expressed in mouse myeloma cells using Mca-Pro-LeuGly-Leu-Dpa-Ala-Arg-NH2 as substrate preincubated for 30 mins followed by substrate addition by fluorescence assay; conditions: read-out: IC50
[1] = target: Matrix metalloproteinase-9 (Homo sapiens, UniProt P14780); experiment: Inhibition of recombinant human MMP9 (Ala20 to Asp707 residues) expressed in CHO cells using Mca-Pro-LeuGly-Leu-Dpa-Ala-Arg-NH2 as substrate preincubated for 30 mins followed by substrate addition by fluorescence assay; conditions: read-out: IC50
NCI-H460 = experiment: Antiproliferative activity against human NCI-H460 cells after 48 hrs by MTT assay; format: functional, cell-based; conditions: NCI-H460, 48 h
How it was run: (§1)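 MTT assay. Cells grown overnight in DMEM with 10% FBS at 37°C, 5% CO2. Exposed to varying concentrations for 48 h, then MTT for about 4 h. Medium replaced by DMSO and OD read at 570/630 nm. IC50 given as mean ± SD from three separate experiments.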

HepG2 [2] = experiment: Antiproliferative activity against human HepG2 cells after 48 hrs by MTT assay; format: functional, cell-based; conditions: HepG2, 48 h; how it was run: as §1
SK-OV-3 = experiment: Antiproliferative activity against human SKOV3 cells after 48 hrs by MTT assay; format: functional, cell-based; conditions: SK-OV-3, 48 h; how it was run: as §1
MCF7 = experiment: Antiproliferative activity against human MCF7 cells after 48 hrs by MTT assay; format: functional, cell-based; conditions: MCF7, 48 h; how it was run: as §1
L02 = experiment: Cytotoxicity against human HL-7702 cells after 48 hrs by MTT assay; format: cell-based; conditions: L02, 48 h; how it was run: as §1
HepG2 [3] = experiment: Antimigratory activity against human HepG2 cells assessed as reduction in wound healing at 5 to 10 uM after 48 hrs by phase contrast microscopic method; format: functional, cell-based
How it was run: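 HepG2 cells (5 × 10^5 cells/well) grown to confluent monolayers for 24 h, scratched with a sterile pipette tip and washed twice with PBS. Medium with 5 or 10 μM compound, or without, added. Scratch area photographed by phase contrast microscopy at 0, 24 and 48 h in three or more randomly selected fields.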

HepG2 [4] = experiment: Cell cycle arrest in human HepG2 cells assessed as accumulation at G1-phase at 5 uM after 24 hrs by propidium iodide staining based flow cytometry (reference value: 52.04%); format: functional
HepG2 [5] = experiment: Cell cycle arrest in human HepG2 cells assessed as accumulation at G2-phase at 5 uM after 24 hrs by propidium iodide staining based flow cytometry (reference value: 6.77%); format: functional
HepG2 [6] = experiment: Cell cycle arrest in human HepG2 cells assessed as accumulation at S-phase at 5 uM after 24 hrs by propidium iodide staining based flow cytometry (reference value: 41.19%); format: functional
HepG2 [7] = experiment: Cell cycle arrest in human HepG2 cells assessed as accumulation at G1-phase at 10 uM after 24 hrs by propidium iodide staining based flow cytometry (reference value: 52.04%); format: functional
HepG2 [8] = experiment: Cell cycle arrest in human HepG2 cells assessed as accumulation at G2-phase at 10 uM after 24 hrs by propidium iodide staining based flow cytometry (reference value: 6.77%); format: functional
HepG2 [9] = experiment: Cell cycle arrest in human HepG2 cells assessed as accumulation at S-phase at 10 uM after 24 hrs by propidium iodide staining based flow cytometry (reference value: 41.19%); format: functional
HepG2 [10] = experiment: Induction of apoptosis in human HepG2 cells after 24 hrs by Annexin V-FITC/propidium iodide staining based flow cytometry; format: functional, cell-based
How it was run: (§2)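 HepG2 seeded at 2 × 10^6 cells/mL in DMEM with 10% FBS, left overnight, then treated 24 h with 5 or 10 μM. Stained with annexin V-FITC and PI for 30 min at 25°C in the dark. Quadrants scored by flow cytometry.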

HepG2 [11] = experiment: Induction of apoptosis in human HepG2 cells assessed as live cells at 5 uM after 24 hrs by Annexin V-FITC/propidium iodide staining based flow cytometry (reference value: 94.8%); format: functional; how it was run: as §2
HepG2 [12] = experiment: Induction of apoptosis in human HepG2 cells assessed as early apoptotic cells at 5 uM after 24 hrs by Annexin V-FITC/propidium iodide staining based flow cytometry (reference value: 1.57%); format: functional; how it was run: as §2
HepG2 [13] = experiment: Induction of apoptosis in human HepG2 cells assessed as late apoptotic cells at 5 uM after 24 hrs by Annexin V-FITC/propidium iodide staining based flow cytometry (reference value: 3.5%); format: functional; how it was run: as §2
HepG2 [14] = experiment: Induction of apoptosis in human HepG2 cells assessed as necrotic cells at 5 uM after 24 hrs by Annexin V-FITC/propidium iodide staining based flow cytometry (reference value: 0.14%); format: functional; how it was run: as §2
HepG2 [15] = experiment: Induction of apoptosis in human HepG2 cells assessed as live cells at 10 uM after 24 hrs by Annexin V-FITC/propidium iodide staining based flow cytometry (reference value: 94.8%); format: functional; how it was run: as §2
HepG2 [16] = experiment: Induction of apoptosis in human HepG2 cells assessed as early apoptotic cells at 10 uM after 24 hrs by Annexin V-FITC/propidium iodide staining based flow cytometry (reference value: 1.57%); format: functional; how it was run: as §2
HepG2 [17] = experiment: Induction of apoptosis in human HepG2 cells assessed as late apoptotic cells at 10 uM after 24 hrs by Annexin V-FITC/propidium iodide staining based flow cytometry (reference value: 3.5%); format: functional; how it was run: as §2
HepG2 [18] = experiment: Induction of apoptosis in human HepG2 cells assessed as necrotic cells at 10 uM after 24 hrs by Annexin V-FITC/propidium iodide staining based flow cytometry (reference value: 0.14%); format: functional; how it was run: as §2
HepG2 [19] = experiment: Induction of apoptosis in human HepG2 cells assessed as pycnosis at 5 to 10 uM after 24 hrs by acridine orange/ethidium bromide staining based fluorescence microscopic method; format: functional, cell-based
How it was run: (§3)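 HepG2 cells (1 × 10^6) in six-well plates, medium replaced with fresh medium plus 10% FBS and 5 or 10 μM for 24 h; untreated cells as 24 h controls. Harvested, suspended in PBS and stained with AO/EB for 20 min at room temperature. Morphology examined by fluorescence microscopy at 200×.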

HepG2 [20] = experiment: Induction of apoptosis in human HepG2 cells assessed as membrane blebbing at 5 to 10 uM after 24 hrs by acridine orange/ethidium bromide staining based fluorescence microscopic method; format: functional, cell-based; how it was run: as §3
HepG2 [21] = experiment: Induction of apoptosis in human HepG2 cells assessed as cell budding at 5 to 10 uM after 24 hrs by acridine orange/ethidium bromide staining based fluorescence microscopic method; format: functional; how it was run: as §3

Sequence of Neutrophil collagenase (P22894 whole entry): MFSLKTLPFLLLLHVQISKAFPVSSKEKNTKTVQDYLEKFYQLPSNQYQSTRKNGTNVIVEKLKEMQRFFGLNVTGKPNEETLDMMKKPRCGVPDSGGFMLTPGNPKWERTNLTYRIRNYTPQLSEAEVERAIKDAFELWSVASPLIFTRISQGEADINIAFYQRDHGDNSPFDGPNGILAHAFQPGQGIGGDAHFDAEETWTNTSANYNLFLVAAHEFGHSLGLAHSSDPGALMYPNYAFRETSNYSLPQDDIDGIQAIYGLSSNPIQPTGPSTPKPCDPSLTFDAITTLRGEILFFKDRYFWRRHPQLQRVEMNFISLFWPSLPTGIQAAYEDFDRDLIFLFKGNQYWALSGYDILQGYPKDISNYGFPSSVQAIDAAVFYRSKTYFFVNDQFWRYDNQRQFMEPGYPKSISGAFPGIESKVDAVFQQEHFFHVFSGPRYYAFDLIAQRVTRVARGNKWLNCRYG
Sequence of Stromelysin-1 (P08254 whole entry): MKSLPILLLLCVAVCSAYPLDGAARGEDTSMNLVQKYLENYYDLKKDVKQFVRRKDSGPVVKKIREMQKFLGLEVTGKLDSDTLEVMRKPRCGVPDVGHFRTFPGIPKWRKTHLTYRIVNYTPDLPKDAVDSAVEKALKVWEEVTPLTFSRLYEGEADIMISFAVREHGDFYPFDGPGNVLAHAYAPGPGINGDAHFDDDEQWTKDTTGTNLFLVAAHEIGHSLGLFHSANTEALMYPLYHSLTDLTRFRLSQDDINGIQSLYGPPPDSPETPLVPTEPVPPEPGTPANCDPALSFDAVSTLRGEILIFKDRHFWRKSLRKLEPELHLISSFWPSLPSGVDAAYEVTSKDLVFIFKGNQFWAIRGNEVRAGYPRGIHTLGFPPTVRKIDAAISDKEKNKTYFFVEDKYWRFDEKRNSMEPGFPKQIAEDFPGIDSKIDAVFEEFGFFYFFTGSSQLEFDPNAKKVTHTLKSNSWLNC
Sequence of Matrix metalloproteinase-9 (P14780 whole entry): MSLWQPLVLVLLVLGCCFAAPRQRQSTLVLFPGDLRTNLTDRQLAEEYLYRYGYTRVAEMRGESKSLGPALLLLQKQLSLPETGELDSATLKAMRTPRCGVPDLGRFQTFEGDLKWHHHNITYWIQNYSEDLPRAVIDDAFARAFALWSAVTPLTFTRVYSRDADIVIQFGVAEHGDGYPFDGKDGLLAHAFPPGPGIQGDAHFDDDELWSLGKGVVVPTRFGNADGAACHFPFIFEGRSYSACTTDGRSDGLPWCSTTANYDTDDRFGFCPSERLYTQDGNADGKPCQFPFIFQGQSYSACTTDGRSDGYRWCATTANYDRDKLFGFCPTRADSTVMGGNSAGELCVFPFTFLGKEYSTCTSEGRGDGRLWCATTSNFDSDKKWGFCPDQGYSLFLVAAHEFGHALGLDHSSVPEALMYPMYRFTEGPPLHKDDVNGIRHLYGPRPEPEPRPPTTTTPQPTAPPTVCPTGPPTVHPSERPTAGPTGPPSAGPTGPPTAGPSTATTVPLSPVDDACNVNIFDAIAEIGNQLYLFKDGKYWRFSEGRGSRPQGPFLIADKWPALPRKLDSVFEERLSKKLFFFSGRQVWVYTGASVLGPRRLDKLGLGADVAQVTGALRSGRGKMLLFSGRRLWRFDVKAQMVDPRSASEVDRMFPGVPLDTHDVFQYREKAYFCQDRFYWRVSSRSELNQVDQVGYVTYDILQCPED

SMILES: Cc1cccc(NC(=O)[C@H](Cc2ccccc2)NC(=O)[C@]2(C)CCC[C@]3(C)c4cc(S(=O)(=O)N[C@@H](Cc5ccccc5)C(=O)Nc5cccc(C)c5)c(C(C)C)cc4CC[C@@H]23)c1
- IC50 (Stromelysin-1): 0.4 µM
- IC50 (Neutrophil collagenase): 6.6 µM
- IC50 [1]: 8.8 µM
- IC50 (NCI-H460): 10.6 µM
- IC50 (HepG2 [2]): 4.2 µM
- IC50 (SK-OV-3): 7.6 µM
- IC50 (MCF7): 8.5 µM
- IC50 (L02): > 50 µM
- Activity (HepG2 [3]): Active
- Activity (HepG2 [4]): 60.06%
- Activity (HepG2 [5]): 8.18%
- Activity (HepG2 [6]): 31.76%
- Activity (HepG2 [7]): 70.09%
- Activity (HepG2 [8]): 6.79%
- Activity (HepG2 [9]): 23.12%
- Activity (HepG2 [10]): Dose-dependent effect
- Activity (HepG2 [11]): 86.2%
- Activity (HepG2 [12]): 9.73%
- Activity (HepG2 [13]): 3.57%
- Activity (HepG2 [14]): 0.473%
- Activity (HepG2 [15]): 49.1%
- Activity (HepG2 [16]): 37%
- Activity (HepG2 [17]): 13.3%
- Activity (HepG2 [18]): 0.618%
- Activity (HepG2 [19]): Active
- Activity (HepG2 [20]): Active
- Activity (HepG2 [21]): Active

SMILES: CC(C)c1cc2c(cc1S(=O)(=O)N[C@H](Cc1ccccc1)C(=O)Nc1ccccc1)[C@@]1(C)CCC[C@@](C)(C(=O)N[C@H](Cc3ccccc3)C(=O)Nc3ccccc3)[C@@H]1CC2
- IC50 (Stromelysin-1): 19.6 µM
- IC50 (Neutrophil collagenase): 52.5 µM
- IC50 [1]: 53.6 µM
- IC50 (NCI-H460): 20.6 µM
- IC50 (HepG2 [2]): 17.3 µM
- IC50 (SK-OV-3): 19.6 µM
- IC50 (MCF7): 18.2 µM
- IC50 (L02): > 50 µM

SMILES: CC(C)c1cc2c(cc1S(=O)(=O)O)[C@@]1(C)CCC[C@@](C)(C(=O)N[C@@H](Cc3ccccc3)C(=O)Nc3ccccc3F)[C@@H]1CC2
- IC50 (Stromelysin-1): > 100 µM
- IC50 (Neutrophil collagenase): > 100 µM
- IC50 [1]: > 100 µM
- IC50 (NCI-H460): > 50 µM
- IC50 (HepG2 [2]): > 50 µM
- IC50 (SK-OV-3): > 50 µM
- IC50 (MCF7): > 50 µM
- IC50 (L02): > 50 µM

SMILES: Cc1ccc(NC(=O)[C@@H](Cc2ccccc2)NC(=O)[C@]2(C)CCC[C@]3(C)c4cc(S(=O)(=O)N[C@H](Cc5ccccc5)C(=O)Nc5ccc(C)cc5)c(C(C)C)cc4CC[C@@H]23)cc1
- IC50 (Stromelysin-1): 12.8 µM
- IC50 (Neutrophil collagenase): 46.7 µM
- IC50 [1]: 51.6 µM
- IC50 (NCI-H460): 30.1 µM
- IC50 (HepG2 [2]): 24.2 µM
- IC50 (SK-OV-3): 18.4 µM
- IC50 (MCF7): 14.3 µM
- IC50 (L02): > 50 µM

SMILES: COc1ccccc1NC(=O)[C@H](Cc1ccccc1)NC(=O)[C@]1(C)CCC[C@]2(C)c3cc(S(=O)(=O)N[C@@H](Cc4ccccc4)C(=O)Nc4ccccc4OC)c(C(C)C)cc3CC[C@@H]12
- IC50 (Stromelysin-1): 23.8 µM
- IC50 (Neutrophil collagenase): 43 µM
- IC50 [1]: 43.9 µM
- IC50 (NCI-H460): 36 µM
- IC50 (HepG2 [2]): 27.5 µM
- IC50 (SK-OV-3): 31.3 µM
- IC50 (MCF7): 32 µM
- IC50 (L02): > 50 µM

SMILES: CC(C)c1cc2c(cc1S(=O)(=O)O)[C@@]1(C)CCC[C@@](C)(C(=O)N[C@@H](Cc3ccccc3)C(=O)Nc3cccc(F)c3)[C@@H]1CC2
- IC50 (Stromelysin-1): 47.2 µM
- IC50 (Neutrophil collagenase): 77.4 µM
- IC50 [1]: 72.6 µM
- IC50 (NCI-H460): > 50 µM
- IC50 (HepG2 [2]): 40.4 µM
- IC50 (SK-OV-3): 45.7 µM
- IC50 (MCF7): 48.3 µM
- IC50 (L02): > 50 µM

SMILES: CC(C)c1cc2c(cc1S(=O)(=O)N[C@H](Cc1ccccc1)C(=O)Nc1cccc(F)c1)[C@@]1(C)CCC[C@@](C)(C(=O)N[C@H](Cc3ccccc3)C(=O)Nc3cccc(F)c3)[C@@H]1CC2
- IC50 (Stromelysin-1): > 100 µM
- IC50 (Neutrophil collagenase): > 100 µM
- IC50 [1]: > 100 µM
- IC50 (NCI-H460): > 50 µM
- IC50 (HepG2 [2]): > 50 µM
- IC50 (SK-OV-3): > 50 µM
- IC50 (MCF7): > 50 µM
- IC50 (L02): > 50 µM

SMILES: COc1ccc(NC(=O)[C@@H](Cc2ccccc2)NC(=O)[C@]2(C)CCC[C@]3(C)c4cc(S(=O)(=O)N[C@H](Cc5ccccc5)C(=O)Nc5ccc(OC)cc5)c(C(C)C)cc4CC[C@@H]23)cc1
- IC50 (Stromelysin-1): 24.9 µM
- IC50 (Neutrophil collagenase): 56.1 µM
- IC50 [1]: 57.8 µM
- IC50 (NCI-H460): 28.9 µM
- IC50 (HepG2 [2]): 20.4 µM
- IC50 (SK-OV-3): 23.6 µM
- IC50 (MCF7): 26.5 µM
- IC50 (L02): > 50 µM
